This excerpt belongs to a sample that is enriched for hits.
V-ATPase pHluor: regulators of yeast V-ATPase proton transport | S. cerevisiae, pHLuorin cytosolic pH fluorescence | 350,000 tested, 0.37% active | AID 504577 | response, % at 10 µM; in the data active means response mostly above about 7.3%, no sharp cut-off; inactive means mostly below about 5.4%; further: actives read high
Tb MetRS inh: Trypanosoma brucei MetRS inhibition; purified T. brucei MetRS, ATP depletion, Kinase-Glo luminescence; inhibition, % at 11.9 µM; 360,000 tested, 0.4% active; AID 624268;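 active means inhibition above a per-plate cutoff of the control wells' mean inhibition plus 3 SD, cut at about 5.5% in these data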;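 further: 0% = DMSO wells median and 100% = median of wells with control inhibitor compound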
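Material – parasite MetRS enzyme · Medium – HEPES-MgCl2-KCl buffer plus DTT, spermine, BSA, pyrophosphatase · Reagent – ATP, methionine and E. coli bulk tRNA substrates · Times – 15 min enzyme-compound preincubation, 2 h reaction, 10 min detection, 25 °C · Measured by – luminescence of leftover ATP · Evaluation – percent inhibition relative to median high and low control wells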
UPR CHOP act: activators of apoptotic arm of unfolded protein response (CHOP); 330,000 tested, 0.34% active; activation, % at 10 µM; AID 449763; CHO-CHOP luciferase reporter, UPR activation, luminescence; percent of tunicamycin response over DMSO baseline;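 active means at 10 µM dose, activation of 40% or more, normalized to positive control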;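 further: 100% = tunicamycin at 10 µg/mL and 0% = DMSO alone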
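Test system: CHO-CHOP cells, stable luciferase reporter of PERK-eIF2a-CHOP signalling | Quantity: 500 CHO-CHOP cells per well | Buffer or medium: F12 plus 10% serum | Compound dosing: 10 µM single point, 0.5% DMSO | Schedule: 6 h compound treatment, 37 °C | Signal: Luciferase luminescence | Control set: Tunicamycin high control, DMSO low control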
CHOP inh: inhibitors of CHOP induction in ER stress response. CHO-K1 CHOP-promoter luciferase, tunicamycin-induced, 15-18 h. inhibition, % at 10 µM. 220,000 tested, 3.8% active;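 active means compounds that reduced the stress-induced luciferase reporter signal by more than about 70% of percent inhibition, limit read from the data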;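 further: 0% = tunicamycin plus vehicle and 100% = wells without tunicamycin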
XBP1 UPR activ: adaptive UPR (XBP1) activation; CHO-XBP1 luciferase reporter, IRE1-XBP1 UPR activation, luminescence; percent of tunicamycin response, DMSO as zero; activation, % at 20 µM; 330,000 tested, 0.33% active; AID 463104;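 active means versus positive control, 20 µM dose yields 30% or more activation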;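 further: 100% = tunicamycin at 10 µg/mL and 0% = DMSO only wells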
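Signal: luciferase luminescence; Assay system: CHO-XBP1 luciferase reporter cells; Amount: one thousand reporter cells per well; Dosing: 20 µM single concentration, DMSO 1%; Benchmarks: high control tunicamycin 10 µg/mL final, low control DMSO vehicle only; Schedule: 6 h compound exposure at 37 °C, 5% CO2; Evaluation: percent activation relative to tunicamycin reference.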
Tb MetRS conf: Trypanosoma brucei MetRS inhibition confirmed; shares compounds with Tb MetRS inh; T. brucei MetRS enzyme, luminescence (ATP depletion); inhibition, % at 11.9 µM; 1,400 tested, 93% active; AID 624412; in the data active means inhibition above about 7%
Jurkat tox: Jurkat T cell cytotoxicity for MetRS hits; shares compounds with Tb MetRS inh; Jurkat cells viability, ATP luminescence; inhibition, % at 8.3 µM; 1,400 tested, 12% active; in the data active means inhibition above about 15%;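 further: 0% = vehicle and 100% = reference inhibitor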
TbMetRS FP orth: T. brucei MetRS inhibition, orthogonal assay | shares compounds with Tb MetRS inh | purified T. brucei MetRS, fluorescence polarization | inhibition, % at 11.9 µM | 1,400 tested, 44% active; in the data active means inhibition above about 17%;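 further: 0% = vehicle wells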
The depositor's hits bear a star; x = not tested or not shown.

SMILES | V-ATPase pHluor | Tb MetRS inh | UPR CHOP act | CHOP inh | XBP1 UPR activ | Tb MetRS conf | Jurkat tox | TbMetRS FP orth
CCN1CCN(CCCOc2ccc(Cl)cc2Br)CC1 | -4 | 7.7* | 1 | 4 | -1 | 13* | 8 | 6
Cc1nccn1C(c1ccccc1)c1ccccc1 | 0 | 0 | 1 | x | -5 | x | x | x
COC(=O)COc1ccc(-c2ccccc2)cc1C=O | 1 | 1 | 0 | 9 | 2 | x | x | x
Cc1ccnc(NCc2ccc(Br)cc2)c1 | 0 | 6.0* | 4 | x | 2 | 15* | -1 | 6
Cc1ccc2nsnc2c1NC(=O)Cc1ccc(Cl)cc1 | 1 | -1 | 3 | 31 | -1 | x | x | x
O=C(CSc1nc2ccc(Cl)cc2[nH]1)NCCc1ccccc1 | -2 | 42* | 1 | 18 | -1 | 58* | -3 | 33*
OCCN1CCN(c2ncnc3c2ncn3[C@H]2CN(Cc3cccc(C(F)(F)F)c3)C[C@@H](CO)O2)CC1 | x | 0 | x | x | x | x | x | x
Cc1cc(C(=O)Nc2nc3ccc(Cl)cc3s2)nn1C | -1 | -1 | 7 | -24 | 3 | x | x | x
COc1ccc(OC)c(NC(=O)C2(C)CCN2C(=O)C2(c3ccccc3)CCCC2)c1 (stereo not drawn) | x | 1 | x | x | x | x | x | x
Cc1cc(NC(=O)c2ccc3c(c2)OCCO3)ccc1NC(=O)c1cc2ccccc2o1 | 4 | 0 | 4 | 24 | 3 | x | x | x
Cn1c(/C=C/c2ccccc2)nc2ccccc2c1=O | -3 | -1 | 2 | x | 3 | x | x | x
CCc1nc2ccc(C(=O)Nc3cccc(OC)c3)cn2c1N(CC)CCOC | x | 0 | x | x | x | x | x | x
O=C(CSc1nnc(Nc2ccccc2)s1)Nc1ccc(S(=O)(=O)N2CCOCC2)cc1 | 5 | 13* | 0 | 23 | -3 | 29* | 12 | 19*
CC1Cc2ccccc2N1CC(=O)c1c(N)n(Cc2ccccc2)c(=O)n(C)c1=O (stereo not drawn) | -1 | -1 | 1 | 60 | -2 | x | x | x
CC(O)CNc1nc2ccccc2n1-c1ncnc2sc3c(c12)CCC3 (stereo not drawn) | 2 | 9.3* | -1 | 30 | 5 | 16* | 4 | 6
Cc1ccc(NS(=O)(=O)c2c(C)[nH]c(C)c2C(=O)N2CCCCC2)c(Br)c1 | 1 | 24* | 0 | x | -2 | 39* | 2 | 15
Cc1ccc(SCCC(=O)N/N=C/c2ccccc2O)cc1 | -1 | 18* | -2 | 47 | 1 | 80* | 13 | 51*
O=C(NCCc1nc2ccccc2[nH]1)/C(=C/c1ccc2c(c1)OCO2)NC(=O)c1ccccc1 | -1 | 6.4* | -1 | 32 | -2 | 9.6* | 1 | 2
CCCCCCSc1ccc([C@@H]2[C@H]3C(=O)N(CC)C(=O)[C@H]3[C@]3(C(=O)OC)CCCN23)cc1 | 6 | 0 | -1 | x | -2 | x | x | x
CC(C)CC1NC(=O)N(CCCCN2C(=O)c3ccccc3C2=O)C1=O (stereo not drawn) | -2 | 8.8* | -1 | -13 | -1 | 2 | 2 | -3
COc1ccc(-c2nnc(SC(C(=O)c3c[nH]c4ccccc34)c3ccccc3)n2N)cc1OC (stereo not drawn) | -3 | 16* | 3 | 32 | -2 | 28* | 3 | 18*
Nc1ccccc1C(=O)N1O[C@@H]2C=C[C@H]1CC2 | -1 | 0 | 3 | x | 0 | x | x | x
O=C(CCCSc1nc2ccccc2[nH]1)N1CCN(c2ccc([N+](=O)[O-])cc2)CC1 | 3 | 9.2* | 3 | 73* | -2 | 55* | 1 | 14
CC(=O)c1ccc(N2CCN(C(=O)CCCn3c(=O)[nH]c4ccccc4c3=O)CC2)cc1 | -2 | 23* | -2 | -8 | -4 | 32* | 4 | 16
Cc1ccccc1Nc1nnc(SCc2nc3ccccc3c(=O)[nH]2)s1 | x | x | 1 | 32 | -2 | x | x | x
O=C(NCc1nc2ccccc2[nH]1)C1=C[C@H](c2ccccc2)C[C@H](OCCCCO)O1 | 0 | 39* | 0 | 20 | 0 | 74* | -5 | 45*
